High-throughput results (PubChem)
FN deposit inh: fibronectin deposition inhibition. AH1F fibroblasts, Alexa488-fibronectin deposition fluorescence, overnight. inhibition, % at 12.6 µM. actives 0.086% (n = 350,000). AID 743247;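 active means mean inhibition across replicates of 30% or more, regardless of how many single replicates reach that level; inconclusive means mean under 30% yet at least half of replicates reach 30%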
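Material: AH1F fibroblasts assembling fluorescent fibronectin matrix; amount: 10000 AH1F cells/well; medium: DMEM, 2% serum; reagent: Alexa488-fibronectin, 24 nM final in well; dosing: single compound dose, delivered by pin transfer; incubation: 1 h adhesion, overnight exposure; detection: fluorescence after three HBSS washes, excitation 485 nm, emission 525 nm; measure: fibronectin deposition inhibition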
PglD DTNB: inhibitors of Campylobacter jejuni PglD acetyltransferase; inhibition, % at 12.5 µM; purified PglD enzyme, DTNB colorimetric CoA detection; actives 0.098% (n = 360,000); AID 602405; in the data active means inhibition above about 16%, passing the limit was not always enough; inconclusive means no clear call, values can overlap the other calls
rRNA inh HTS: selective bacterial rRNA inhibition in E. coli; E. coli WT GFP vs humanized-ribosome RFP mutants, fluorescence, 24 h; stronger effect = lower value; DMSO median 0, no signal -100; actives 1.6% (n = 350,000); GFP signal change (wild-type ribosome), % (no concentration beside the values);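 active means significant combined selectivity score with lowered wild-type GFP, culture density cut under 30%, mutant RFP and density less affected; inactive means any of these conditions unmet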
HIV Env fusion: blocks HIV Env-driven cell-cell fusion | inhibition, % at 12.3 µM | AID 651610 | actives 1.1% (n = 360,000) | HeLa-JRFL Env/CEM21 cell fusion, luciferase;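 active means mean replicate inhibition score of at least 50 and every replicate individually at or above 50; inconclusive means only one of the two criteria met; inactive means mean below 50 and not all replicates reaching 50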
PGC1a acetyl inh: modulators of PGC1a acetylation | U2OS PGC1a acetylation, AlphaScreen anti-acetyl-lysine; with virally co-expressed GCN5 acetyltransferase | inhibition, % at 15.6 µM | actives 0.17% (n = 350,000);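 active means every replicate shows inhibition of at least 40%; inconclusive means mean inhibition at least 40% but some replicate below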
DENV2 CPE: DENV2-induced cell death inhibition; CPE inhibition, % at 9.99 µM; DENV2-infected cells, cytopathic effect rescue, plate reader; AID 651640; actives 1.7% (n = 350,000); in the data active means CPE inhibition above about 20%, passing the limit was not always enough; inconclusive means no clear call, values can overlap the other calls; tested in BHK-21 cells
Hits are given with their value; n = inactive; u = inconclusive; x = no result shown; ! = not active in a repeat; [ ] = remark or other dose. Hits are enriched below; roughly 3.5% of the tested compounds scored in any of these assays.

SMILES | FN deposit inh | PglD DTNB | rRNA inh HTS | HIV Env fusion | PGC1a acetyl inh | DENV2 CPE
C[C@@H]1CN([C@H](C)CO)C(=O)c2cc(/C=C/c3ccccc3)cnc2O[C@H]1CN(C)S(=O)(=O)c1ccccc1F | n | n | n | n | n | n
COc1ccc(N(C)S(=O)(=O)c2cccc(C(=O)Nc3ccc(N4CCOCC4)cc3)c2)cc1 | n | n | -21.0 | n | n | n
CC(C)CN(C(=O)c1ccc(S(=O)(=O)N2CCCCC2)cc1)C1CCS(=O)(=O)C1 (stereo not drawn) | n | n | n | 70 | x | n
O=C(NCC[C@@H]1CC[C@@H](NS(=O)(=O)Cc2ccccc2)[C@@H](CO)O1)C1CCOCC1 | x | n | n | n | n | n
O=C(Nc1ccc2c(c1)CCC2)C1CCN(c2c3c(nc4ncnn24)CCC3)CC1 | n | n | x | 96.4 | n | x
COc1ccc(-c2oc3ncnc(NCCN4CCOCC4)c3c2-c2ccc(OC)cc2)cc1 | x | n | x | x | n | x
O=C(N/N=C/c1sc(N2CCOCC2)nc1-c1ccccc1)c1cccc(S(=O)(=O)N2CCCC2)c1 | n | x | x | 56.4 | n | n
CCn1c(COc2ccc(C)cc2)nnc1SCC(=O)Nc1cc(OC)ccc1OC | x | n | x | 58 | n | x
CC1(C)OC(=O)C2=C(C[C@@H](C3CC3)O[C@@H]2C2CC2)O1 | n | x | n | n | x | 61
O=C(Nc1ccc2ccccc2c1)[C@@H]1C[C@H]1[C@@H](NP(=O)(c1ccccc1)c1ccccc1)c1ccccc1 | n | n | n | n | x | 40
Cc1ccc(S(=O)(=O)NCCC(=O)OCC(=O)N(Cc2ccccc2)C(C)(C)C)cc1 | n | x | n | n | x | n
COc1ccc(NC(=O)C(C)SCc2ccccc2)cc1OC (stereo not drawn) | n | n | n | x | n | n
O=C(C[C@@H]1C[C@@H]2c3cc(NC(=O)c4ccc5c(c4)OCO5)ccc3O[C@@H]2[C@@H](CO)O1)NCc1ccc(Oc2ccccc2)cc1 | 31 | n | n | 71[16.7 µM] | n | n
C[C@H](O)[C@@H]1C(=O)N2CCc3c([nH]c4cccc(-c5ccccc5)c34)[C@@H]2C[C@@H]1N(C)C(=O)NC1CCCCC1 | n | x | n | 61 | x | n
COc1ccc(S(=O)(=O)N[C@H]2CC[C@H](CCn3cc(C(C)C)nn3)O[C@H]2CO)cc1 | n | n | n | n | n | n
Cc1cccc2c(=O)cc(C)n(CC(N)=O)c12 | n | x | -28 | n | n | n
C[C@H]1CN([C@@H](C)CO)C(=O)c2cc(NS(=O)(=O)c3ccc(F)cc3)ccc2O[C@H]1CN(C)S(=O)(=O)c1ccc(F)cc1 | x | n | n | 58[16.7 µM] | n | n
O=C(Cc1ccccn1)N1[C@H](CO)[C@@H]2c3ccccc3NC[C@@H]21 | n | n | n | x | n | n
O=C(N/N=C/c1ccccn1)c1ccccc1 | n | n | -26 | x | x | n
C[C@@H]1CN([C@@H](C)CO)S(=O)(=O)c2ccc(Br)cc2O[C@@H]1CN(C)Cc1ccc2c(c1)OCO2 | n | n | -34! | n | n | n
CCCOc1ccc(Cn2cnc3ccccc32)cc1 | n | n | n | 60.1 | n | x
C=CCNC(=S)N(C)[C@H]1C[C@H]2c3[nH]c4c(-c5ccccc5)cccc4c3CCN2C(=O)[C@H]1[C@H](C)O | n | x | n | n | x | n
O=C(Nc1cccc(S(=O)(=O)N2CCCCC2)c1)c1cc2ccccc2o1 | n | n | -24 | n | n | n
NC(=S)NNc1c(F)c(F)c(F)c(F)c1F | n | x | -26 | n | x | n
CCn1c(Oc2ccccc2F)nc2c1c(=O)n(C)c(=O)n2C | n | n | n | 58 | u | n
SMILES | FN deposit inh | PglD DTNB | rRNA inh HTS | HIV Env fusion | PGC1a acetyl inh | DENV2 CPE
C[C@@H]1CN([C@@H](C)CO)C(=O)c2cc(NC(=O)Nc3ccc4c(c3)OCO4)ccc2O[C@@H]1CN(C)C(=O)Nc1ccc(C(F)(F)F)cc1 | n | n | n | n | n | n
Cc1ccc(S(=O)(=O)N2CC[C@@H]3[C@H](CO)Nc4ccc(Br)cc4[C@@H]32)cc1 | n | n | n | x | n | u
COc1ccccc1NC(=O)N1CC[C@@H]2[C@H]1c1cc(-c3ccccc3)ccc1N(C)[C@H]2CO | n | n | n | x | n | n
C[C@@H]1CN([C@@H](C)CO)C(=O)Cc2cc(NC(=O)c3ccncc3)ccc2O[C@@H]1CN(C)CC1CCCCC1 | x | n | n | x | n | n
CCCCNc1ccc2c(c1)OC[C@@H](Cc1ccccc1)NS2(=O)=O | n | x | -28 | n | x | n
Cc1c(CNCCc2ccccc2Cl)c(C(=O)O)c(C)n1-c1ccccc1 | n | x | n | 57.0 | x | n
CN1CCN(CC(=O)Nc2sc3c(c2C(=O)Nc2ccccc2)CCCC3)CC1 | x | n | n | n | n | n
CCOC(=O)C1NN=C(C(=O)c2ccccc2)C1c1ccccc1 (stereo not drawn) | n | x | n | x | x | n
COc1ccc(NC(=O)C2CCCN2S(=O)(=O)c2ccc3c(c2)CCC(=O)N3)cc1 (stereo not drawn) | n | n | n | n | n | n
O=C(O)c1ccccc1C(=O)N1CCc2c([nH]c3ccccc23)C1C(F)(F)F (stereo not drawn) | n | n | -30 | n | n | n
Cc1ccc(S(=O)(=O)N(C)C[C@@H]2OCCCC[C@@H](C)Oc3ccc(NC(=O)Nc4ccc5c(c4)OCO5)cc3C(=O)N([C@H](C)CO)C[C@H]2C)cc1 | n | n | n | n | n | n
O=C(C[C@H]1C[C@H]2c3cc(NC(=O)C4CCOCC4)ccc3O[C@H]2[C@@H](CO)O1)NC1CCCCC1 | n | n | n | x | n | n
CC(C)NC(=O)Nc1ccc2c(c1)C(=O)N([C@@H](C)CO)C[C@H](C)[C@H](CN(C)C(=O)Nc1ccc3c(c1)OCO3)O2 | x | n | n | n | n | 87.3
C[C@@H]1CN([C@@H](C)CO)S(=O)(=O)c2ccc(C3=CCCCC3)cc2O[C@@H]1CN(C)S(=O)(=O)c1ccc(F)cc1 | x | n | n | 62[16.7 µM] | n | n
CCCNC(=O)N1CC2(CCN(C(=O)Cc3cccnc3)CC2)c2c([nH]c3cc(OC)ccc23)[C@@H]1CO | n | x | n | x | n | n
COC(=O)C[C@H]1C[C@@H]2c3cc(NS(C)(=O)=O)ccc3O[C@@H]2[C@@H](CO)O1 | x | n | n | n | n | n
O=C(COc1cccc(NC(=O)c2cccs2)c1)c1ccc(F)cc1 | n | x | n | x | x | n
